Source: ChEMBL document CHEMBL1123808, “Synthesis of two glucagon antagonists: receptor binding, adenylate cyclase, and effects on blood plasma glucose levels” (J Med Chem, 1987)

Legend:
Rattus norvegicus [1] = organism: Rattus norvegicus; experiment: Ability to displace [125I]glucagon was determined; assay type: functional
In short: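 Rat liver plasma membranes (male Sprague-Dawley; 50 μg protein/0.5 mL) in Tris-HCl 25 mM pH 7.5 with 1% BSA, incubated with [125I]glucagon (100 000 cpm, 25 fmol) and unlabelled peptide at various concentrations for 10 min at 30 °C. Then iced, filtered and washed, and filter radioactivity counted. Nonspecific binding taken with 1 μM unlabelled glucagon. Triplicates, repeated two or three times. IC50 from displacement curves.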

Rattus norvegicus [2] = organism: Rattus norvegicus; experiment: Binding affinity against glucagon receptor was determined in rat by using adenylate cyclase assay; assay type: functional
Rattus norvegicus [3] = experiment: Compound tested for the increase in blood glucose level in rats at a dose of 1 ug/kg in 10 min; assay type: functional, organism-based
In short: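 Male Wistar rats (250-400 g), fed ad libitum, under pentobarbital (70 mg/kg) at 36-37 °C. Peptide given as a femoral-vein bolus in 0.5 mL NaCl 145 mM/Na2CO3 2 mM/0.25% BSA. Plasma glucose from femoral-artery samples at 0, 2, 5, 10, 20, 30, 40, 50 min, expressed as change from each rat's basal level. Buffer-only controls run. n = 4-6.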

Rattus norvegicus [4] = organism: Rattus norvegicus; experiment: Compound tested for the inhibition of glucagon-mediated hyperglycemia in rats; assay type: functional; parameters: scale not given: the % may be the effect or the level left
In short: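 Normal male Wistar rats under pentobarbital, femoral vein and artery catheterised. At time 0, glucagon 1 μg/kg and an excess of analogue were given together in the same 0.5 mL buffer bolus. Plasma glucose followed over 50 min as change from basal. Mean of 4-6 animals.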

## CSCC[C@H](NC(=O)[C@H](CC(C)C)NC(=O)[C@H](Cc1c[nH]c2ccccc12)NC(=O)[C@H](CCC(N)=O)NC(=O)[C@@H](NC(=O)[C@H](Cc1ccccc1)NC(=O)[C@H](CCC(=O)O)NC(=O)[C@H](CCC(N)=O)NC(=O)[C@H](C)NC(=O)[C@H](CCCCN)NC(=O)[C@H](CCCCN)NC(=O)[C@H](CO)NC(=O)[C@H](CC(=O)O)NC(=O)[C@H](CC(C)C)NC(=O)[C@H](Cc1ccc(O)cc1)NC(=O)[C@H](CCCNC(=N)N)NC(=O)[C@H](CO)NC(=O)[C@H](Cc1cc(I)c(O)c(I)c1)NC(=O)[C@H](CC(=O)O)NC(=O)[C@H](CO)NC(=O)[C@@H](NC(=O)[C@H](Cc1ccccc1)NC(=O)[C@H](Cc1ccc(O)cc1)NC(=O)[C@@H](Cc1ccccc1)NC(=O)[C@H](CCC(N)=O)NC(=O)[C@H](CO)NC(=O)[C@@H](N)Cc1c[nH]cn1)[C@@H](C)O)C(C)C)C(=O)N[C@@H](CC(N)=O)C(=O)N[C@H](C(=O)O)[C@@H](C)O [listing 1 of 2 here]
Rattus norvegicus [1]
  IC50: 13 nM

## GLUCAGON [listing 1 of 2 here]
Rattus norvegicus [1]
  IC50: 6.7 nM

## GLUCAGON [listing 2 of 2 here]
Rattus norvegicus [2]
  ED50: 9.6 nM
Rattus norvegicus [3]
  Activity: 95.1 mg/dL

## CSCC[C@H](NC(=O)[C@H](CC(C)C)NC(=O)[C@H](Cc1c[nH]c2ccccc12)NC(=O)[C@H](CCC(N)=O)NC(=O)[C@@H](NC(=O)[C@H](Cc1ccccc1)NC(=O)[C@H](CCC(=O)O)NC(=O)[C@H](CCC(N)=O)NC(=O)[C@H](C)NC(=O)[C@H](CCCCN)NC(=O)[C@H](CCCCN)NC(=O)[C@H](CO)NC(=O)[C@H](CC(=O)O)NC(=O)[C@H](CC(C)C)NC(=O)[C@H](Cc1ccc(O)cc1)NC(=O)[C@H](CCCNC(=N)N)NC(=O)[C@H](CO)NC(=O)[C@H](Cc1cc(I)c(O)c(I)c1)NC(=O)[C@H](CC(=O)O)NC(=O)[C@H](CO)NC(=O)[C@@H](NC(=O)[C@H](Cc1ccccc1)NC(=O)[C@H](Cc1ccc(O)cc1)NC(=O)[C@@H](Cc1ccccc1)NC(=O)[C@H](CCC(N)=O)NC(=O)[C@H](CO)NC(=O)[C@@H](N)Cc1c[nH]cn1)[C@@H](C)O)C(C)C)C(=O)N[C@@H](CC(N)=O)C(=O)N[C@H](C(=O)O)[C@@H](C)O [listing 2 of 2 here]
Rattus norvegicus [4]
  Activity: 50%
